Consider 22 compounds from ChEMBL document CHEMBL1140053, “Discovery of antimycobacterial spiro-piperidin-4-ones: an atom economic, stereoselective synthesis, and biological intervention” (J Med Chem, 2008).

In brackets after ≈: the same amount, converted by molar mass.

This test has as its system Mycobacterium tuberculosis. Kind of test: Antimycobacterial activity against multidrug-resistant Mycobacterium tuberculosis by agar dilution method. It counts as functional. The procedure, abridged: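 Clinical MDR isolate resistant to isoniazid, rifampicin, ethambutol and ofloxacin. Agar dilution in Middlebrook 7H11 agar with OADC, pH 7.40, NCCLS-like method, run in duplicate. MIC is the lowest concentration giving complete inhibition of growth.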
Usually MIC stands for the least concentration at which growth counts as inhibited. The compound `COc1ccccc1/C=C1\CN(C)C[C@@]2(C1=O)[C@@H](c1ccccc1OC)[C@@H]1CCCN1[C@@]21C(=O)Nc2ccccc21` (racemic) showed an MIC of 0.71 µg/mL (≈ 1.29 µM).

`CN1C/C(=C\c2cccs2)C(=O)[C@]2(C1)[C@@H](c1cccs1)CN(C)[C@@]21C(=O)Nc2ccccc21` (racemic) gave an MIC of 3.28 µg/mL (≈ 6.9 µM).

Turning to `CN1C/C(=C\c2cccs2)C(=O)[C@]2(C1)[C@@H](c1cccs1)[C@@H]1CCCN1[C@@]21C(=O)Nc2ccccc21` (racemic), inhibition of growth (MIC) required 0.38 µg/mL (≈ 0.757 µM).

In turn, `CN1C/C(=C\c2ccccc2Cl)C(=O)[C@]2(C1)[C@@H](c1ccccc1Cl)CN(C)[C@@]21C(=O)Nc2ccccc21` (racemic) returned an MIC of 0.08 µg/mL (≈ 0.15 µM).

Turning to `CN1C/C(=C\c2ccc(F)cc2)C(=O)[C@]2(C1)[C@@H](c1ccc(F)cc1)[C@H](c1ccccc1)N[C@@]21C(=O)Nc2ccccc21` (racemic), inhibition of growth (MIC) required 0.16 µg/mL (≈ 0.285 µM).

For `CN1C/C(=C\c2cccc(F)c2)C(=O)[C@]2(C1)[C@@H](c1cccc(F)c1)CN(C)[C@@]21C(=O)Nc2ccccc21` (racemic), the MIC was 1.56 µg/mL (≈ 3.12 µM).

The compound `CN1C/C(=C\c2ccccc2Cl)C(=O)[C@]2(C1)[C@@H](c1ccccc1Cl)[C@@H]1CCCN1[C@@]21C(=O)Nc2ccccc21` (racemic) displayed a minimal inhibitory concentration (MIC) of 0.71 µg/mL (≈ 1.27 µM). This MIC is about 2.2-fold lower than that of the compound before.

Take `CN1C/C(=C\c2ccc(Cl)cc2Cl)C(=O)[C@]2(C1)[C@@H](c1ccc(Cl)cc1Cl)CN(C)[C@@]21C(=O)Nc2ccccc21` (racemic): the MIC was found to be 2.59 µg/mL (≈ 4.31 µM).

With `CN1C/C(=C\c2ccccc2)C(=O)[C@]2(C1)[C@@H](c1ccccc1)[C@H](c1ccccc1)N[C@@]21C(=O)Nc2ccccc21` (racemic), the MIC was 1.49 µg/mL (≈ 2.83 µM).

In the case of `Cc1ccc(/C=C2\CN(C)C[C@@]3(C2=O)[C@@H](c2ccc(C)cc2)[C@H](c2ccccc2)N[C@@]32C(=O)Nc3ccccc32)cc1` (racemic), the MIC stood at 1.41 µg/mL (≈ 2.55 µM).

`COc1ccc(/C=C2\CN(C)C[C@@]3(C2=O)[C@@H](c2ccc(OC)cc2)[C@H](c2ccccc2)N[C@@]32C(=O)Nc3ccccc32)cc1` (racemic) gave a minimal inhibitory concentration (MIC) of 0.67 µg/mL (≈ 1.14 µM).

Compound `CN1C/C(=C\c2ccc(Cl)cc2Cl)C(=O)[C@]2(C1)[C@@H](c1ccc(Cl)cc1Cl)[C@H](c1ccccc1)N[C@@]21C(=O)Nc2ccccc21` (racemic) gave a minimal inhibitory concentration (MIC) of 2.35 µg/mL (≈ 3.54 µM).

`COc1ccccc1/C=C1\CN(C)C[C@@]2(C1=O)[C@@H](c1ccccc1OC)[C@H](c1ccccc1)N[C@@]21C(=O)Nc2ccccc21` (racemic): the minimum inhibitory concentration (MIC) came to 2.67 µg/mL (≈ 4.56 µM).

`CN1C/C(=C\c2ccccc2Cl)C(=O)[C@]2(C1)[C@@H](c1ccccc1Cl)[C@H](c1ccccc1)N[C@@]21C(=O)Nc2ccccc21` (racemic) displayed an MIC of 5.27 µg/mL (≈ 8.86 µM).

`CN1C/C(=C\c2cccc3ccccc23)C(=O)[C@]2(C1)[C@@H](c1cccc3ccccc13)[C@@H]1CCCN1[C@@]21C(=O)Nc2ccccc21` (racemic): it took 5.31 µg/mL (≈ 9 µM) to inhibit growth (MIC).

In turn, `Cc1ccccc1/C=C1\CN(C)C[C@@]2(C1=O)[C@@H](c1ccccc1C)[C@H](c1ccccc1)N[C@@]21C(=O)Nc2ccccc21` (racemic) showed a minimal inhibitory concentration (MIC) of 2.82 µg/mL (≈ 5.09 µM).

`COc1ccc(/C=C2\CN(C)C[C@@]3(C2=O)[C@@H](c2ccc(OC)cc2)CN(C)[C@@]32C(=O)Nc3ccccc32)cc1` (racemic): the MIC came to 0.36 µg/mL (≈ 0.688 µM).

As for `COc1ccccc1/C=C1\CN(C)C[C@@]2(C1=O)[C@@H](c1ccccc1OC)CN(C)[C@@]21C(=O)Nc2ccccc21` (racemic), 1.49 µg/mL (≈ 2.85 µM) was the least that counted as inhibitory (MIC).

With `CN1C/C(=C\c2ccc(F)cc2)C(=O)[C@]2(C1)[C@@H](c1ccc(F)cc1)[C@@H]1CCCN1[C@@]21C(=O)Nc2ccccc21` (racemic), 2.97 µg/mL (≈ 5.65 µM) was the least that counted as inhibitory (MIC).

With `CN1C/C(=C\c2ccco2)C(=O)[C@]2(C1)[C@@H](c1ccco1)CN(C)[C@@]21C(=O)Nc2ccccc21` (racemic), the MIC was 3.52 µg/mL (≈ 7.94 µM).

As to `Cc1ccccc1/C=C1\CN(C)C[C@@]2(C1=O)[C@@H](c1ccccc1C)CN(C)[C@@]21C(=O)Nc2ccccc21` (racemic), it took 0.39 µg/mL (≈ 0.793 µM) to inhibit growth (MIC). Against the preceding compound, the MIC is about 9-fold lower.

On to `NNC(=O)c1ccncc1` [ISONIAZID], for which the minimal inhibitory concentration (MIC) came to 45.6 µg/mL (≈ 332 µM).
